ChEMBL document CHEMBL1147740, “Synthesis and biological activity of isoxazolidinyl polycyclic aromatic hydrocarbons: potential DNA intercalators” (J Med Chem, 2006)
In brackets after ≈: the same amount, converted by molar mass.

Key:
MOLT-3 [1] = test: Cytotoxicity against MOLT3 Leukemia cells by MTS assay; assay type: functional, cell-based, Homo sapiens
Summary of the method: (§1)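 MTS tetrazolium reduction assay; cells grown under optimal culture conditions for 20 h with compound at 10 to 500 µM or without it; MTS reagent then added for 1 h at 37 °C, humidified 5% CO2; absorbance read at 490 nm. Triplicate. IC50 is the concentration giving 50% reduction of absorbance.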

Sindbis virus = test: Antiviral activity against Sindbis virus in vero cells; assay type: functional
Summary of the method: (§2)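 Virus infection of Vero cell cultures. The endpoint is the minimum inhibitory concentration (µg/mL) that reduces virus-induced cytopathogenicity by 50%.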

Human respirovirus 3 = test: Antiviral activity against Parainfluenza-3 virus in vero cells; assay type: functional; summary of the method: as §2
Coxsackievirus B4 [2] = test: Antiviral activity against Coxsackie virus B4 in HeLa cells; assay type: functional; conditions: Enterovirus B
Summary of the method: (§3)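 Virus infection of HeLa cell cultures. The endpoint is the minimum inhibitory concentration (µg/mL) that reduces virus-induced cytopathogenicity by 50%.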

[3] = system: Mammalian orthoreovirus 1; test: Antiviral activity against Reovirus 1 in vero cells; assay type: functional; summary of the method: as §2
Punta Toro virus = test: Antiviral activity against Punta Toro virus in vero cells; assay type: functional
Summary of the method: (§4)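 Minimum inhibitory concentration (µg/mL) needed to reduce virus-induced cytopathogenicity by 50%; HSV strains in HEL cells, Punta Toro virus in Vero cells.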

Vero [4] = test: Antiviral activity against vero cells; assay type: functional, Chlorocebus sabaeus
Summary of the method: (§5)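 Cytotoxicity scored as the concentration giving a microscopically detectable alteration of normal cell morphology in HEL, HeLa or Vero cells.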

[5] = system: Vesicular stomatitis virus; test: Antiviral activity against Vesicular stomatitis virus in HeLa cells; assay type: functional; summary of the method: as §3
[6] = system: Respiratory syncytial virus; test: Antiviral activity against Respiratory syncytial virus in HeLa cells; assay type: functional; conditions: human respiratory syncytial virus; summary of the method: as §3
HeLa = test: Antiviral activity against HeLa cells; assay type: functional, Homo sapiens; summary of the method: as §5
Coxsackievirus B4 [7] = test: Antiviral activity against Coxsackie virus B4 in vero cells; assay type: functional; conditions: Enterovirus B; summary of the method: as §2
MOLT-3 [8] = test: Cytotoxicity against MOLT3 Leukemia cells after 72 hrs of treatment; assay type: functional, cell-based; conditions: Homo sapiens, MOLT-3, 72 h
Summary of the method: (§6)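 Trypan blue exclusion; cells exposed under optimal culture conditions to new compounds at 10 to 500 µM (actinomycin D 1 to 200 µM) or control medium for the stated time. CC50 is the concentration causing 50% toxicity by trypan blue.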

Vero [9] = test: Cytotoxicity against normal vero kidney cells by MTS assay; assay type: functional, cell-based, Chlorocebus sabaeus; summary of the method: as §1
MOLT-3 [10] = test: Cytotoxicity against MOLT3 Leukemia cells after 24 hrs of treatment; assay type: functional, cell-based; conditions: Homo sapiens, MOLT-3, 24 h; summary of the method: as §6
MOLT-3 [11] = test: Cytotoxicity against MOLT3 Leukemia cells after 48 hrs of treatment; assay type: functional, cell-based; conditions: Homo sapiens, MOLT-3, 48 h; summary of the method: as §6
U-937 = test: Cytotoxicity against U937 Lymphoma cells by MTS assay; assay type: functional, cell-based, Homo sapiens; summary of the method: as §1
THP-1 = test: Cytotoxicity against THP1 Leukemia cells by MTS assay; assay type: functional, cell-based, Homo sapiens; summary of the method: as §1
Human alphaherpesvirus 1 [12] = test: Antiviral activity against herpes simplex virus 1 TK- KOS ACVr strain in HEL cells; assay type: functional; summary of the method: as §4
HEL = test: Antiviral activity against HEL cells; assay type: functional, Homo sapiens; summary of the method: as §5
Human alphaherpesvirus 2 = test: Antiviral activity against Herpes simplex virus 2 G strain in HEL cells; assay type: functional; conditions: Human alphaherpesvirus 2, G; summary of the method: as §4
[13] = system: Vesicular stomatitis virus; test: Antiviral activity against Vesicular stomatitis virus in HEL cells; assay type: functional
Summary of the method: (§7)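 Virus infection of HEL cell cultures. The endpoint is the minimum inhibitory concentration (µg/mL) that reduces virus-induced cytopathogenicity by 50%.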

Human alphaherpesvirus 1 [14] = test: Antiviral activity against Herpes simplex virus 1 KOS strain in HEL cells; assay type: functional, Human herpesvirus 1 strain KOS; conditions: Human alphaherpesvirus 1, KOS; summary of the method: as §4
Vaccinia virus = test: Antiviral activity against Vaccinia virus in HEL cells; assay type: functional; conditions: Orthopoxvirus vaccinia; summary of the method: as §7

Compound: OC[C@@H]1C[C@H](c2c3ccccc3cc3ccccc23)N(Cc2ccccc2)O1 (racemic)
- IC50 (MOLT-3 [1]; Homo sapiens, MOLT-3): > 500 µM

Compound: Nc1ncnc2c1ncn2C[C@H](O)CO [(S)-DHPA]
- MIC50 (Sindbis virus): > 400 µg/mL
- MIC50 (Human respirovirus 3): 400 µg/mL (≈ 1910 µM)
- MIC50 (Coxsackievirus B4 [2]): > 400 µg/mL
- MIC50 [3]: 240 µg/mL (≈ 1150 µM)
- MIC50 (Punta Toro virus; Punta Toro virus, read-out: MIC50): > 400 µg/mL
- MCC (Vero [4]; Chlorocebus sabaeus, Vero, read-out: MCC): > 400 µg/mL
- MIC50 [5]: > 400 µg/mL
- MIC50 [6]: > 400 µg/mL
- MCC (HeLa; Homo sapiens, HeLa, read-out: MCC): > 400 µg/mL
- MIC50 (Coxsackievirus B4 [7]): > 400 µg/mL

Compound: CN1O[C@H](CO)C[C@@H]1c1ccc2ccc3cccc4ccc1c2c34 (racemic)
- AC50 (MOLT-3 [8]): 67 µM
- CC50 (MOLT-3 [8]): 133 µM
- IC50 (Vero [9]; Chlorocebus sabaeus, Vero): 159 µM
- AC50 (MOLT-3 [10]): 118 µM
- CC50 (MOLT-3 [10]): 278 µM
- AC50 (MOLT-3 [11]): 71 µM
- CC50 (MOLT-3 [11]): 168 µM
- IC50 (U-937; Homo sapiens, U-937): 111 µM
- IC50 (MOLT-3 [1]; Homo sapiens, MOLT-3): 112 µM
- IC50 (THP-1; Homo sapiens, THP-1): 107 µM

Compound: CN1O[C@H](CO)C[C@@H]1c1cc2ccccc2c2ccccc12 (relative stereo)
- MIC50 (Human alphaherpesvirus 1 [12]): >80 µg/mL
- IC50 (Vero [9]; vero): 231 µM
- IC50 (U-937; u-937): 154 µM
- MIC50 (Punta Toro virus): 9.6 µg/mL (≈ 32.7 µM)
- MCC (Vero [4]): 80 µg/mL
- IC50 (MOLT-3 [1]; molt-3): 128 µM
- MCC (HeLa): 80 µg/mL
- MCC (HEL): 400 µg/mL
- IC50 (THP-1; thp-1): 148 µM

Compound: Nc1nc2c(ncn2COCCO)c(=O)[nH]1 [ACYCLOVIR]
- MIC50 (Human alphaherpesvirus 1 [12]; Human alphaherpesvirus 1, TK- KOS ACVr, read-out: MIC50): 48 µg/mL (≈ 213 µM)
- MIC50 (Human alphaherpesvirus 2): 0.384 µg/mL (≈ 1.71 µM)
- MIC50 [13]: > 400 µg/mL
- MIC50 (Human alphaherpesvirus 1 [14]): 0.384 µg/mL (≈ 1.71 µM)
- MCC (HEL; Homo sapiens, HEL, read-out: MCC): > 400 µg/mL
- MIC50 (Vaccinia virus): > 400 µg/mL

Compound: CN1O[C@@H](CO)C[C@@H]1c1c2ccccc2cc2ccccc12 (racemic)
- IC50 (MOLT-3 [1]; Homo sapiens, MOLT-3): > 500 µM

Compound: OC[C@H]1C[C@H](c2c3ccccc3cc3ccccc23)N(Cc2ccccc2)O1 (racemic)
- IC50 (MOLT-3 [1]; Homo sapiens, MOLT-3): > 500 µM
